Experimental data published in ChEMBL document CHEMBL2176968, “Identification of less lipophilic riminophenazine derivatives for the treatment of drug-resistant tuberculosis” (J Med Chem, 2012).

Key:
[1] = tested on: Mus musculus; assay: Toxicity in BALB/c mouse infected with multi-drug resistant Mycobacterium tuberculosis isolate 040 assessed as skin discoloration at 20 mg/kg, po qd administered 5 days per week during acute phase of infection measured after 20 days; type: organism-based; design: dose 20 mg/kg, route oral; settings: in vivo, 480 h
How it was run: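 Mice were infected by aerosol and then dosed by gavage at 20 mg/kg in 0.5% CMC, 5 days per week, from day 10 to day 30. During treatment, discoloration of ears, internal organs and fat tissue was scored visually and ranked by color intensity.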

[2] = tested on: Mycobacterium tuberculosis; assay: Antitubercular activity against multi-drug resistant Mycobacterium tuberculosis isolate 040 infected in BALB/c mouse assessed as reduction in lung bacterial load at 20 mg/kg, po qd administered 5 days per week during acute phase of infection measured after 20 days relative to untreated control; type: functional
How it was run: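 Infection was by aerosol, depositing 50-100 bacilli per lung. Dosing began on day 10 and ran to day 30, 5 days per week, with compound in 0.5% CMC by gavage. Groups had 5-6 treated mice and 7-10 CMC-treated controls. The day after the last dose, lung homogenates were plated on supplemented 7H11 agar in duplicate for 2-3 weeks at 37°C. Results are log10 CFU per lung; means were compared by Student's t test.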

Row | Structure (SMILES) | Activity [1] | log10cfu [2]
1 | CC(C)/N=c1\cc2n(-c3ccc(Cl)cc3)c3ccccc3nc-2cc1Nc1ccc(Cl)cc1 [CLOFAZIMINE] | Toxic | 3.54
2 | COc1ncccc1Nc1cc2nc3ccccc3n(-c3ccc(Cl)cc3)c-2c/c1=N\C1CCOCC1 | Non-toxic | 4.81
3 | COc1ncccc1Nc1cc2nc3ccccc3n(-c3ccc(F)cc3)c-2c/c1=N\C(C)C | Toxic | 3.91
4 | COc1ncccc1Nc1cc2nc3ccccc3n(-c3ccc(OC(F)(F)F)cc3)c-2c/c1=N\C1CCC(OC)CC1 (centres undefined) | Non-toxic | 4.67
5 | COc1ncccc1Nc1cc2nc3ccccc3n(-c3ccc(F)cc3)c-2c/c1=N\C1CCC(OC)CC1 (centres undefined) | Toxic | 4.35
6 | COc1ncccc1Nc1cc2nc3ccccc3n(-c3ccc(Cl)cc3)c-2c/c1=N\C1CCC(OC)CC1 (centres undefined) | Non-toxic | 4.04
7 | COC1CCC(/N=c2\cc3n(-c4ccc(Cl)cc4)c4ccccc4nc-3cc2Nc2ccc(C)nc2)CC1 (centres undefined) | Non-toxic | 3.25
